Data published in ChEMBL document CHEMBL5120833, “Structure-based design of novel donepezil-like hybrids for a multi-target approach to the therapy of Alzheimer's disease” (Eur J Med Chem, 2022).
Active and inactive are the calls of the source. The calls are words filed in the database; no cut-off is given here.

Assays:
Acetylcholinesterase [1] = target: T1, Acetylcholinesterase (Homo sapiens, UniProt P22303); assay: Inhibition of human AChE by Ellman's spectrophotometric method
[2] = target: Amyloid-beta precursor protein (Homo sapiens) (UniProt P05067); assay: Inhibition of amyloid beta (1 to 40) (unknown origin) aggregation at 100 uM incubated for 2 hrs by Thioflavin T based fluorometric assay
How it was run: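 Aβ40 (30 µM final) co-incubated with inhibitor (100 µM final) in PBS pH 7.4 containing 2% HFIP, 2 h at 25 °C. Thioflavin T (25 µM) then added and fluorescence read. Run in triplicate, reported as mean ± SEM.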

[3] = target: T2, Fatty-acid amide hydrolase 1 (Homo sapiens, UniProt O00519); assay: Inhibition of human recombinant FAAH using AMC-AA as substrate preincubated with enzyme for 10 mins followed by substrate addition for 2 hrs by fluorometric analysis
T2 sequence (O00519 whole entry): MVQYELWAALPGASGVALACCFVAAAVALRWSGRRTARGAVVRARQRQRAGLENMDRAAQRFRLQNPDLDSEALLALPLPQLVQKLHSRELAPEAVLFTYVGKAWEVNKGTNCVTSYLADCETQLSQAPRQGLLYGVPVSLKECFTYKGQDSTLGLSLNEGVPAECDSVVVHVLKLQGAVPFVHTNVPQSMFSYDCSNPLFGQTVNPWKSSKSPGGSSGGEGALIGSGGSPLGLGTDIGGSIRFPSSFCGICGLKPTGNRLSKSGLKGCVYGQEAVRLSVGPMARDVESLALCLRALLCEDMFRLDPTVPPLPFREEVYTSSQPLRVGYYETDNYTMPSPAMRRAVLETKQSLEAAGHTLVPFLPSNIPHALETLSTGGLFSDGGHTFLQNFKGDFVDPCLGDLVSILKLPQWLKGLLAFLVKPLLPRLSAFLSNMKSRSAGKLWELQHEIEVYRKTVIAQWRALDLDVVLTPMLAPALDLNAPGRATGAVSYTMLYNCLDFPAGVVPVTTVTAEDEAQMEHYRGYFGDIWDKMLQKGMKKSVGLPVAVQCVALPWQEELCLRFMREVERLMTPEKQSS
How it was run: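 Human recombinant FAAH preincubated with inhibitor at several concentrations for 10 min at room temperature with orbital shaking in Tris-HCl 125 mM, Na2EDTA 1 mM, pH 9.0. AMC-AA substrate (5 µM final) added, then 2 h at 37 °C with fluorescence read every 30 s (ex 340, em 450 nm). Percent inhibition taken against no-inhibitor and no-enzyme wells. IC50 given as mean ± SEM of at least two independent triplicate runs.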

Cholinesterase [4] = target: T3, Cholinesterase (Homo sapiens, UniProt P06276); assay: Inhibition of human BuChE by Ellman's spectrophotometric method
How it was run: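 Human BChE, modified Ellman spectrophotometric assay in 96-well format. Incubations were run in duplicate. IC50 was determined for inhibitors giving >60% inhibition, from seven final concentrations (10⁻⁵ to 10⁻¹¹ M) diluted in work buffer from a 1000 μM DMSO stock. Values are the mean ± SEM of three independent experiments.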

Cholinesterase [5] = target: T3, Cholinesterase; assay: Inhibition of human BuChE at 10 uM by Ellman's spectrophotometric method
How it was run: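 Percent inhibition of human BChE at a fixed 10 μM inhibitor concentration, by modified Ellman spectrophotometric assay in 96-well format. Incubations were run in duplicate. Values are the mean ± SEM of three independent experiments.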

[6] = Cytotoxicity against human SH-SY5Y cells assessed as inhibition of cell viability incubated for 48 hrs by MTT assay; type: toxicity, cell-based
How it was run: (§1)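 Cells from ATCC; SH-SY5Y grown in 1:1 MEM/Ham's F12, HepG2 in MEM with NEAA, both with 10% heat-inactivated FBS, glutamine, penicillin-streptomycin, 37 °C, 5% CO2. Seeded 10,000-25,000 cells/well, next day exposed to half-log serial dilutions (100 µM to 100 nM) in 1% DMSO final, with untreated controls. After 24 or 48 h, MTT 0.5 mg/mL for 3–4 h at 37 °C; formazan dissolved in DMSO/EtOH 1:1, absorbance 570 nm.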

[7] = Cytotoxicity against human HepG2 cells assessed as inhibition of cell viability incubated for 48 hrs by MTT assay; type: toxicity, cell-based; how it was run: as §1
[8] = Cytotoxicity against human SH-SY5Y cells assessed as inhibition of cell viability incubated for 24 hrs by MTT assay; type: toxicity, cell-based; how it was run: as §1
[9] = Cytotoxicity against human HepG2 cells assessed as inhibition of cell viability incubated for 24 hrs by MTT assay; type: toxicity, cell-based; how it was run: as §1
Acetylcholinesterase [10] = target: T1, Acetylcholinesterase; assay: Potency index, ratio of donepezil IC50 to test compound IC50 for inhibition of human AChE by Ellman's spectrophotometric method
[11] = Metal chelating activity assessed as compound-Zn2+ complex formation at compound:Zn2+ concentration ratio of 1:1 in DMSO-d6/D2O medium by 1H-NMR analysis
Cholinesterase [12] = target: T3, Cholinesterase; assay: Potency index, ratio of donepezil IC50 to test compound IC50 for inhibition of human BuChE by Ellman's spectrophotometric method
[13] = Metal chelating activity assessed as Cu2+-compound complex formation by measuring global formation constant, log(beta)(CumHhLl) in 30% DMSO/water medium by pH potentiometric analysis
How it was run: (§2)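 Cu2+ binding measured by pH-potentiometric titration in 30% w/w DMSO/H2O at 25.0 ± 0.1 °C, ionic strength 0.1 M KCl, with 0.08 M KOH as titrant. Ligand concentration was 4.4×10^-4 M, with Cu:L ratios of 0:1, 1:1 and 1:2. Glass and Ag/AgCl electrodes were checked by HCl/KOH calibration (Gran's method), pKw 14.66. Protonation and complex stability constants came from fitting the data to an equilibrium model.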

[14] = Metal chelating activity assessed as compound-Cu2+ complex formation at stoichiometric ratio of 1:1 in 30% w/w DMSO/H2O medium by ESI-MS spectral analysis
How it was run: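 ESI-MS on an ion-trap instrument in positive and negative ion modes of Cu2+:ligand 1:1 solution in 30% w/w DMSO/H2O. Ligand concentration 2.6×10^-4 M, pH 5.68. Spray voltage ±4.5 kV, capillary temperature 280 °C, N2 sheath gas.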

[15] = Protonation constant of the compound, logKi in 30% w/w DMSO/H2O medium; type: physicochemical
How it was run: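 pH-potentiometric titration in 30% w/w DMSO/H2O at 25.0 ± 0.1 °C, ionic strength 0.1 M KCl, titrant 0.08 M KOH, ligand 4.4×10^-4 M. Glass and Ag/AgCl electrodes conditioned in DMSO/water mixtures and calibrated by HCl/KOH titration (Gran's method); pKw 14.66. Stepwise protonation constants obtained by fitting the titration data.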

[16] = Metal chelating activity assessed as Cu2+-compound complex formation at Cu2+:compound concentration ratio of 1:1 to 1:2 in 30% DMSO/water medium by pH potentiometric analysis; how it was run: as §2
Homo sapiens = organism: Homo sapiens; assay: Selectivity index, ratio of IC50 for human BuChE to IC50 for human AChE

Amyloid-beta precursor protein (Homo sapiens), sequence (P05067 whole entry): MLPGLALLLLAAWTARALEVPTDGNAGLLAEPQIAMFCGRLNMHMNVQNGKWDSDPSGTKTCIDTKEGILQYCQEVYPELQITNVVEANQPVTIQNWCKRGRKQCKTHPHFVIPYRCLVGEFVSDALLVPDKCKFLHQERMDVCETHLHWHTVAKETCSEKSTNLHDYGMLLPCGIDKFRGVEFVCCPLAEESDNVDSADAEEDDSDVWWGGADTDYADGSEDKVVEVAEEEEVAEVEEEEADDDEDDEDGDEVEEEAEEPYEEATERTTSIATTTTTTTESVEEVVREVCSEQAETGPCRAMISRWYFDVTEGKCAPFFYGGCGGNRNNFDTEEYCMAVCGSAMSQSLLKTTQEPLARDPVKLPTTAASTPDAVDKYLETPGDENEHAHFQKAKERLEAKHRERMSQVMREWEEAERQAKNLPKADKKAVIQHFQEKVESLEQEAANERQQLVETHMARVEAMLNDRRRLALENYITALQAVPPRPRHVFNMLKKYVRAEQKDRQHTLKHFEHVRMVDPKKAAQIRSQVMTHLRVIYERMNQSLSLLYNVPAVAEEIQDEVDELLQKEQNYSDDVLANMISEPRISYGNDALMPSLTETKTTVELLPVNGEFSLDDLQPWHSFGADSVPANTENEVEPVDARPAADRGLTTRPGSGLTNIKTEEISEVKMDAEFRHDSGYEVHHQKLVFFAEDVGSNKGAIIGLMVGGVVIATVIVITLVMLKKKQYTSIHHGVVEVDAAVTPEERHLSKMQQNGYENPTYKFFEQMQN
T1 sequence (P22303 whole entry): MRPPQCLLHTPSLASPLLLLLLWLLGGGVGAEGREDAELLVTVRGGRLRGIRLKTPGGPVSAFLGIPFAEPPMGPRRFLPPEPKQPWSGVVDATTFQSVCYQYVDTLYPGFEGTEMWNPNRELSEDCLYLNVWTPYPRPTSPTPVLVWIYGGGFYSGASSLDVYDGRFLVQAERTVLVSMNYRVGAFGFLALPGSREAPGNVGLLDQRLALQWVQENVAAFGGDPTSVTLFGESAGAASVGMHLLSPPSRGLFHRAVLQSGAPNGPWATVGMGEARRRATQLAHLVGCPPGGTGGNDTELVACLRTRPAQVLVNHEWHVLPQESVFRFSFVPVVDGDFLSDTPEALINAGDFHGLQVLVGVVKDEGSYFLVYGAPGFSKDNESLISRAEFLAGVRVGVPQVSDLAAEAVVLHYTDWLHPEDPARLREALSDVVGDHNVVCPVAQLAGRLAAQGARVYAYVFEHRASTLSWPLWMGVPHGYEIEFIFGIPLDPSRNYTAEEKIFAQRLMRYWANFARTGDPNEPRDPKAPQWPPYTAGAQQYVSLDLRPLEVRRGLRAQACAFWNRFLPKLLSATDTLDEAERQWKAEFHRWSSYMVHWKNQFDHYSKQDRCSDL
T3 sequence (P06276 whole entry): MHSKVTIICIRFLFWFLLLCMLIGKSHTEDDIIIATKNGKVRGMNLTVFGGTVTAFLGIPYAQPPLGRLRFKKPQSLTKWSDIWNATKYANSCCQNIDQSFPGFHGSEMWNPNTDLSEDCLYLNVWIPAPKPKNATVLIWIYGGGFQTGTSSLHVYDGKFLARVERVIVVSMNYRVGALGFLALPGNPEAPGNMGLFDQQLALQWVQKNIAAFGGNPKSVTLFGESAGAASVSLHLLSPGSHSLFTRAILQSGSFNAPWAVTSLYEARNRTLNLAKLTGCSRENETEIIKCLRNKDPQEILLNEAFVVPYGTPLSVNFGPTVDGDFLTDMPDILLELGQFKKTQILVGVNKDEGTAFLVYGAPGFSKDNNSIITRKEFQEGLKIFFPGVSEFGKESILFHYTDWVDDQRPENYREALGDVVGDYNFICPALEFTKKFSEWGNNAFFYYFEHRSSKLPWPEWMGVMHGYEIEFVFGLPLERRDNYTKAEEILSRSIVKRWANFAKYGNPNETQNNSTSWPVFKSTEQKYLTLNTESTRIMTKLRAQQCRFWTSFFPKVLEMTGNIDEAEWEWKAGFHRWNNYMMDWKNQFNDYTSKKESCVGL

Row | Compound | IC50 (Acetylcholinesterase [1]) [µM] | IC50 [3] [µM] | IC50 (Cholinesterase [4]) [µM] | inhibition (Cholinesterase [5]) [%] | also measured
1 | O=C(COc1ccc([N+](=O)[O-])cc1)NCCN1CCN(Cc2ccccc2)CC1 | 0.042 | 43.9 |  |  | inhibition [2]: 30%
2 | Cc1cc(Br)cc(C)c1OCC(=O)NCCN1CCN(Cc2ccccc2)CC1 | 0.09 | 40.8 | 4.1 |  | 
3 | O=C(COc1ccc(CCc2ccccc2)cc1)NCC1CCN(Cc2ccccc2)CC1 | 0.135 | 23.8 | 5.08 |  | 
4 | O=C(COc1ccc(-c2ccccc2)cc1)NCCN1CCN(Cc2ccccc2)CC1 | 0.735 | 63.9 | 0.969 |  | 
5 | O=C(COc1ccc(Cc2ccccc2)cc1)NCCN1CCN(Cc2ccccc2)CC1 | 0.993 | 23.6 |  | 29 | 
6 | O=C(COc1cc(F)ccc1[N+](=O)[O-])NCC1CCN(Cc2ccccc2)CC1 | 0.103 | 28.1 |  | 54 | 
7 | COc1ccc(OCC(=O)NCCN2CCN(Cc3ccccc3)CC2)cc1 | 0.3 | 51.9 |  | 25 | inhibition [2]: 30%
8 | O=C(COc1ccc(Cl)cc1[N+](=O)[O-])NCC1CCN(Cc2ccccc2)CC1 | 0.122 | 23.3 | 4.7 |  | 
9 | O=C(COc1ccc(-c2ccccc2)cc1)NCC1CCN(Cc2ccccc2)CC1 | 1.7 | 23.3 | 5.58 |  | 
10 | O=C(COc1ccc(Cl)cc1)NCC1CCN(Cc2ccccc2)CC1 | 1.68 | 20.9 | 5.61 |  | IC50 at 48 h [6]: > 100 µM; IC50 at 48 h [7]: > 100 µM; IC50 at 24 h [8]: > 100 µM; inhibition [2]: 30%; IC50 at 24 h [9]: > 100 µM
11 | O=C(COc1ccccc1C(F)(F)F)NCCN1CCN(Cc2ccccc2)CC1 | 0.136 | 55.1 | 0.503 |  | 
12 | O=C(Oc1ccc([N+](=O)[O-])cc1)N1CCN(Cc2cccc(Oc3ccccc3)c2)CC1 |  | 0.019 |  |  | 
13 | Cc1cc(Br)cc(C)c1OCC(=O)NCC1CCN(Cc2ccccc2)CC1 | 0.595 | 28.6 | 2.22 |  | 
14 | O=C(COc1ccc(Cl)cc1[N+](=O)[O-])NCCN1CCN(Cc2ccccc2)CC1 | 0.0008 | 41.6 | 1.41 |  | Ratio IC50 (Acetylcholinesterase [10]): 21; Activity [11]: Active; IC50 at 48 h [6]: > 100 µM; Ratio IC50 (Cholinesterase [12]): 3; IC50 at 48 h [7]: > 100 µM; log(activity) [13]: -1.81; IC50 at 24 h [8]: > 100 µM; Activity [14]: Active; log(activity) [15]: 2.89; Activity [16]: Active; IC50 at 24 h [9]: > 100 µM; Ratio IC50 (Homo sapiens): 1760
15 | O=C(COc1ccc(Cc2ccccc2)cc1)NCC1CCN(Cc2ccccc2)CC1 | 1.27 | 21.9 |  | 37 | 
16 | O=C(COc1ccc([N+](=O)[O-])cc1)NCC1CCN(Cc2ccccc2)CC1 | 0.509 | 28.5 |  | 24 | 
17 | COc1ccc(OCC(=O)NCC2CCN(Cc3ccccc3)CC2)cc1 | 0.88 | 40.8 |  | 55 | 
18 | O=C(COc1cc(F)ccc1[N+](=O)[O-])NCCN1CCN(Cc2ccccc2)CC1 | 0.0028 | 49.6 | 5.01 |  | Ratio IC50 (Acetylcholinesterase [10]): 6; IC50 at 48 h [6]: > 100 µM; IC50 at 48 h [7]: > 100 µM; IC50 at 24 h [8]: > 100 µM; IC50 at 24 h [9]: > 100 µM; Ratio IC50 (Homo sapiens): 1790
19 | O=C(COc1ccc(Cl)cc1)NCCN1CCN(Cc2ccccc2)CC1 | 0.189 | > 100 | 2.15 |  | inhibition [2]: 30%
20 | O=C(COc1ccc(CCc2ccccc2)cc1)NCCN1CCN(Cc2ccccc2)CC1 | 0.9 | 16.8 |  | 45 | IC50 at 48 h [6]: 34.8 µM; IC50 at 48 h [7]: 15.8 µM; IC50 at 24 h [8]: 27.8 µM; inhibition [2]: 30%; IC50 at 24 h [9]: 41.6 µM
21 | O=C(COc1ccccc1C(F)(F)F)NCC1CCN(Cc2ccccc2)CC1 | 0.767 | 38.2 | 1.02 |  | 
